# In ChEMBL document CHEMBL3526048, “In vitro metabolism of rivoglitazone, a novel peroxisome proliferator-activated receptor γ agonist, in rat, monkey, and human liver microsomes and freshly isolated hepatocytes” (Drug Metab Dispos, 2011):
# Tests used:
# [1] = molecular target: T1, Cytochrome P450 3A4 (Homo sapiens, UniProt P08684); assay: Activity of human CYP3A4 expressed in microsomes isolated from baculovirus infected insect cell assessed as enzyme-mediated compound formation treated with [14C]-rivoglitazone at 20 uM after 2 hrs by radio-HPLC/LC-MS/MS analysis in presence of NADPH-generating system; format: ADME
# Method in brief: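 Baculovirus-insect-cell microsomes expressing the human CYP (1 mg/ml protein) were incubated with [14C]rivoglitazone (20 μM) in 50 mM potassium phosphate (pH 7.4) or 100 mM Tris-HCl (pH 7.5) with an NADPH-generating system (2 mM NADP+, 20 mM glucose 6-phosphate, 2 units/ml G6PDH, 10 mM MgCl2) for 2 h at 37°C. Insect-cell control supersomes served as the control. Reactions were stopped with acetonitrile, and the concentrated supernatants were analysed by radio-HPLC, LC-MS and LC-MS/MS.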
# [2] = system: Hepatocyte (Macaca fascicularis); assay: Drug level in monkey hepatocytes treated with [14C]-rivoglitazone at 30 uM after 3 hrs by radio-HPLC/LC-MS/MS analysis in presence of UDPGA, UDPGA/SAM and NADPH-generating system; conditions: cynomolgus monkey
# [3] = system: Liver microsome; assay: Drug metabolism in Sprague-Dawley rat liver microsomes assessed as formation of 2-mercapto-3-(4-((6-methoxy-1-methyl-1H-benzo[d]imidazol-2-yl)methoxy)phenyl)propanamide at 20 uM after 2 hrs by radio-HPLC/LC-MS/MS analysis in presence of NADPH-generating system and NADPH-generating system/SAM; format: ADME
# [4] = molecular target: T2, UDP-glucuronosyltransferase 1A9 (Homo sapiens, UniProt O60656); assay: Activity of human UGT1A9 expressed in microsomes isolated from baculovirus infected insect cell assessed as enzyme-mediated 2-mercapto-3-(4-((6-methoxy-1-methyl-1H-benzo[d]imidazol-2-yl)methoxy)phenyl)propanoic acid formation at 20 uM after 4 hrs by radio-HPLC/LC-MS/MS analysis in presence of UDPGA; format: ADME
# T2 sequence (O60656 whole entry): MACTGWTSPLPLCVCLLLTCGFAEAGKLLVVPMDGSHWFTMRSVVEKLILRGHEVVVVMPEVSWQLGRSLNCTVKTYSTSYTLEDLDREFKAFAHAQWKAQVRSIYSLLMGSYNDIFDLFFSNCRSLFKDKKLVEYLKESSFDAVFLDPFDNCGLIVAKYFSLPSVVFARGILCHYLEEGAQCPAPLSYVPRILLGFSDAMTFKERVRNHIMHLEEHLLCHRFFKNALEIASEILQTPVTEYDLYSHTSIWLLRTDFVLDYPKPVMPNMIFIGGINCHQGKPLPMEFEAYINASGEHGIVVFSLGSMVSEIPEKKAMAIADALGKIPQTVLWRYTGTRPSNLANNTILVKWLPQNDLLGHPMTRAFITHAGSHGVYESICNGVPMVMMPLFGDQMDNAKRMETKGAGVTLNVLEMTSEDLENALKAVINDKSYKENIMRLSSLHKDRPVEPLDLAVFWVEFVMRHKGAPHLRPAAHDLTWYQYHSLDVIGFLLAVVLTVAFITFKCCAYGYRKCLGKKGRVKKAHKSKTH
# [5] = molecular target: T1, Cytochrome P450 3A4; assay: Activity of human CYP3A4 expressed in microsomes isolated from baculovirus infected insect cell assessed as enzyme-mediated 3-(4-((6-methoxy-1-methyl-1H-benzo[d]imidazol-2-yl)methoxy)phenyl)-2-(methylsulfinyl)propanamide formation at 20 uM after 2 hrs by radio-HPLC/LC-MS/MS analysis in presence of NADPH-generating system/SAM; format: ADME
# [6] = molecular target: Cytochrome P450 3A5 (Homo sapiens, UniProt P20815); assay: Activity of human CYP3A5 expressed in microsomes isolated from baculovirus infected insect cell assessed as enzyme-mediated 5-(4-((6-hydroxy-1-methyl-1H-benzo[d]imidazol-2-yl)methoxy)benzyl)thiazolidine-2,4-dione formation at 20 uM after 2 hrs by radio-HPLC/LC-MS/MS analysis in presence of NADPH-generating system and NADPH-generating system/SAM; format: ADME
# Method in brief: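 cDNA-expressed human CYP3A5 in baculovirus-insect-cell microsomes (1 mg/ml protein) was incubated with [¹⁴C]rivoglitazone (20 μM) in 50 mM potassium phosphate (pH 7.4) or 100 mM Tris-HCl (pH 7.5). NADPH-generating system: 2 mM NADP⁺, 20 mM glucose 6-phosphate, 2 units/ml G6PDH, 10 mM MgCl₂. Incubation ran 2 h at 37°C with shaking; insect-cell control supersomes served as control. Acetonitrile stop, supernatant concentrated, then radio-HPLC, LC-MS and LC-MS/MS.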
# [7] = molecular target: T3, UDP-glucuronosyltransferase 2B7 (Homo sapiens, UniProt P16662); assay: Activity of human UGT2B7 expressed in microsomes isolated from baculovirus infected insect cell assessed as enzyme-mediated 2-mercapto-3-(4-((6-methoxy-1-methyl-1H-benzo[d]imidazol-2-yl)methoxy)phenyl)propanamide formation at 20 uM after 4 hrs by radio-HPLC/LC-MS/MS analysis in presence of NADPH-generating system and NADPH-generating system/SAM in presence of UDPGA and UDPGA/SAM; format: ADME
# T3 sequence (P16662 whole entry): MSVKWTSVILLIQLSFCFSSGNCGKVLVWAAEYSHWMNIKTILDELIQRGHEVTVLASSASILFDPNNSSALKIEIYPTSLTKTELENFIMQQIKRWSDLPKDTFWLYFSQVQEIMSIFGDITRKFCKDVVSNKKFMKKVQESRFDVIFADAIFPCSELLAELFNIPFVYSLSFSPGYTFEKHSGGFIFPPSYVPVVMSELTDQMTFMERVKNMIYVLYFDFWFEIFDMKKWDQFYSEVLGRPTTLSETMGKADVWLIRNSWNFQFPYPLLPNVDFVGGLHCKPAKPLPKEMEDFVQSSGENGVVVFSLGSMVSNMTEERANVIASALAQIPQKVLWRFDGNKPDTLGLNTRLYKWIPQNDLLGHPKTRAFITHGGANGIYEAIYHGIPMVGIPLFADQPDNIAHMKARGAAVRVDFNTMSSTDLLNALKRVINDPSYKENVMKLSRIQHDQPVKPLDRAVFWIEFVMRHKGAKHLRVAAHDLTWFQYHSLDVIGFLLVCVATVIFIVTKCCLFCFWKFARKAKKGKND
# [8] = molecular target: T1, Cytochrome P450 3A4; assay: Activity of human CYP3A4 expressed in microsomes isolated from baculovirus infected insect cell assessed as enzyme-mediated (2S,3S,4S,5R,6R)-6-((1-carboxy-2-(4-((6-methoxy-1-methyl-1H-benzo[d]imidazol-2-yl)methoxy)phenyl)ethylthio)carbonylamino)-3,4,5-trihydroxytetrahydro-2H-pyran-2-carboxylic acid formation at 20 uM after 2 hrs by radio-HPLC/LC-MS/MS analysis in presence of NADPH-generating system/SAM; format: ADME
# [9] = molecular target: T3, UDP-glucuronosyltransferase 2B7; assay: Activity of human UGT2B7 expressed in microsomes isolated from baculovirus infected insect cell assessed as enzyme-mediated 3-(4-((6-methoxy-1-methyl-1H-benzo[d]imidazol-2-yl)methoxy)phenyl)-2-(methylthio)propanoic acid formation at 20 uM after 4 hrs by radio-HPLC/LC-MS/MS analysis in presence of NADPH-generating system/SAM and UDPGA/SAM in presence of UDPGA and UDPGA/SAM; format: ADME
# [10] = molecular target: T3, UDP-glucuronosyltransferase 2B7; assay: Activity of human UGT2B7 expressed in microsomes isolated from baculovirus infected insect cell assessed as enzyme-mediated 3-(4-((6-methoxy-1-methyl-1H-benzo[d]imidazol-2-yl)methoxy)phenyl)-2-(methylthio)propanamide formation at 20 uM after 4 hrs by radio-HPLC/LC-MS/MS analysis in presence of NADPH-generating system/SAM in presence of UDPGA and UDPGA/SAM; format: ADME
# T1 sequence (P08684 whole entry): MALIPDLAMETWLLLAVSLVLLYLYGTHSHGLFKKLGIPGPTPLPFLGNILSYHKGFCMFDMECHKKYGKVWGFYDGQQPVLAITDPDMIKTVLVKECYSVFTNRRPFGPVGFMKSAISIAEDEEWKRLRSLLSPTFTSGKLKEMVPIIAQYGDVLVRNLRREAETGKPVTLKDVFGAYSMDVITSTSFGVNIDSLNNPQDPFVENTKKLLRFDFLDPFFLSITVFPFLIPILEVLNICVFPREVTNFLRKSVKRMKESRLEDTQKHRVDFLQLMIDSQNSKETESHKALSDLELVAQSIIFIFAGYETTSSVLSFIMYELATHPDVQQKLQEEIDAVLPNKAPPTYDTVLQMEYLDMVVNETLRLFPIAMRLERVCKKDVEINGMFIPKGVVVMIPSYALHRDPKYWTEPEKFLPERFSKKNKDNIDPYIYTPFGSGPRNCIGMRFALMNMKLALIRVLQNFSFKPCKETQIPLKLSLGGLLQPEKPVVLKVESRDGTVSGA
# Chain of Cytochrome P450 3A5 (P20815 whole entry): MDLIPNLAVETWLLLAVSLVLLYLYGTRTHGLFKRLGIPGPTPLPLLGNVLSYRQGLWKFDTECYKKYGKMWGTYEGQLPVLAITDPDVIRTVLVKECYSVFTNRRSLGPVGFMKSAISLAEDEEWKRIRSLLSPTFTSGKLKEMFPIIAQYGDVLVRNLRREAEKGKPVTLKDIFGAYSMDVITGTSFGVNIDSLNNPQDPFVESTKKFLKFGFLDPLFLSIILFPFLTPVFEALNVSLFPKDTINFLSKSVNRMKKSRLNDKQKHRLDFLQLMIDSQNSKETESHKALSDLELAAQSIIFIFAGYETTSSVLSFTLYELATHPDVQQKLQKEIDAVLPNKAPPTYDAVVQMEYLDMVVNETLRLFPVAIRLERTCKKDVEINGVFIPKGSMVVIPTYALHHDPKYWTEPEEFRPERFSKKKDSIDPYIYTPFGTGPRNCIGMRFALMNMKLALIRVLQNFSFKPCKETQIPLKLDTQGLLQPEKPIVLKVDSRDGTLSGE
Drug metabolism [1],Drug metabolism [2],Drug metabolism [3],Drug metabolism [4],Drug metabolism [5],Drug metabolism [6],Drug metabolism [7],Drug metabolism [8],Drug metabolism [9],Drug metabolism [10],Structure (SMILES)
metabolite_detected,metabolite_not_detected,,,,,,,,,COc1ccc2nc(COc3ccc(CC(S)C(=O)O)cc3)n(C)c2c1 (stereo not given)
,,metabolite_detected,metabolite_not_detected,metabolite_not_detected,metabolite_detected,metabolite_not_detected,metabolite_not_detected,metabolite_not_detected,metabolite_not_detected,COc1ccc2nc(COc3ccc(C[14CH]4SC(=O)NC4=O)cc3)n(C)c2c1.Cl (racemic)
